From ChEMBL document CHEMBL1687823, “PA-824 exhibits time-dependent activity in a murine model of tuberculosis” (Antimicrob Agents Chemother, 2011)
In brackets after ≈: the same amount, converted by molar mass.

How the values were obtained:
[1] = test system: Mycobacterium tuberculosis; assay: fT>MIC for >= 1 log reduction in CFU count in Mycobacterium tuberculosis H37Rv in using simulated dose of at 400 mg assessed as time during compound concentration exceeds MIC of 0.06250 ug/ml assuming 15% unbound compound concentration by one compartment human pharmacokinetic model; format: functional
Procedure, shortened: (§1)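 A one-compartment PK model was fitted to human data to get median parameters. It simulated steady-state total and free concentrations for 100, 200 or 400 mg once daily, assuming 5, 7, 10 or 15% unbound drug. Free T>MIC was computed against MICs of 0.03125–0.25 µg/ml and compared with the mouse-derived T>MIC target for 1-log10 kill.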

[2] = test system: Mycobacterium tuberculosis; assay: fT>MIC for >= 1 log reduction in CFU count in Mycobacterium tuberculosis H37Rv in using simulated dose of at 100 mg assessed as time during compound concentration exceeds MIC of 0.12500 ug/ml assuming 5% unbound compound concentration by one compartment human pharmacokinetic model; format: functional; procedure, shortened: as §1
[3] = test system: Mycobacterium tuberculosis; assay: fT>MIC for >= 1 log reduction in CFU count in Mycobacterium tuberculosis H37Rv in using simulated dose of at 400 mg assessed as time during compound concentration exceeds MIC of 0.06250 ug/ml assuming 7% unbound compound concentration by one compartment human pharmacokinetic model; format: functional
Procedure, shortened: (§2)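 Human steady-state simulation: one-compartment PK model fitted to patient data, chosen by AIC. Median PK parameters used to simulate total and free concentrations, assuming 5, 7, 10 or 15% unbound, for 100, 200 and 400 mg once daily. Free levels compared with MICs of 0.03125 to 0.25 µg/ml to give %T>MIC; T>MIC is the cumulative percentage of the dosing interval above MIC.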

[4] = test system: Mycobacterium tuberculosis; assay: fT>MIC for >= 1 log reduction in CFU count in Mycobacterium tuberculosis H37Rv in using simulated dose of at 200 mg assessed as time during compound concentration exceeds MIC of 0.03125 ug/ml assuming 10% unbound compound concentration by one compartment human pharmacokinetic model; format: functional; procedure, shortened: as §1
[5] = test system: Mycobacterium tuberculosis; assay: fT>MIC for >= 1 log reduction in CFU count in Mycobacterium tuberculosis H37Rv in using simulated dose of at 200 mg assessed as time during compound concentration exceeds MIC of 0.12500 ug/ml assuming 10% unbound compound concentration by one compartment human pharmacokinetic model; format: functional; procedure, shortened: as §1
[6] = test system: Mycobacterium tuberculosis; assay: fT>MIC for >= 1 log reduction in CFU count in Mycobacterium tuberculosis H37Rv in using simulated dose of at 200 mg assessed as time during compound concentration exceeds MIC of 0.12500 ug/ml assuming 5% unbound compound concentration by one compartment human pharmacokinetic model; format: functional; procedure, shortened: as §1
[7] = test system: Mycobacterium tuberculosis; assay: fT>MIC for >= 1 log reduction in CFU count in Mycobacterium tuberculosis H37Rv in using simulated dose of at 100 mg assessed as time during compound concentration exceeds MIC of 0.12500 ug/ml assuming 10% unbound compound concentration by one compartment human pharmacokinetic model; format: functional; procedure, shortened: as §1
[8] = test system: Mycobacterium tuberculosis; assay: fT>MIC for >= 1 log reduction in CFU count in Mycobacterium tuberculosis H37Rv in using simulated dose of at 200 mg assessed as time during compound concentration exceeds MIC of 0.06250 ug/ml assuming 5% unbound compound concentration by one compartment human pharmacokinetic model; format: functional; procedure, shortened: as §1
[9] = test system: Mycobacterium tuberculosis; assay: Antitubercular activity against Mycobacterium tuberculosis H37Rv assessed as reduction in CFU count by agar proportion method; format: functional
Procedure, shortened: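 Agar proportion method on 7H11 agar with 10% OADC containing 2-fold drug dilutions (0.007–2.0 µg/ml). Plates inoculated with serial 100-fold dilutions of log-phase H37Rv broth culture (~10^8 CFU/ml). Drug-free and isoniazid plates as controls. CFU counted after 21 days at 37°C, 5% CO2. MIC is the lowest concentration giving <1% of drug-free CFU.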

Mus musculus = assay: Toxicity in BALB/c mouse assessed as adverse effect up to 1456 mg/kg, po administered as single dose; format: organism-based; set-up: route oral; settings: in vivo
Procedure, shortened: (§3)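 Uninfected 6-week female BALB/c mice received single oral gavage doses of 3–1,458 mg/kg as a cyclodextrin-micelle suspension. Three mice per time point were bled by cardiac puncture under isoflurane at 0.5–120 h. Serum levels were measured by validated HPLC-UV (standards 0.20–50 µg/ml).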

[10] = test system: Mycobacterium tuberculosis; assay: fT>MIC for >= 1 log reduction in CFU count in Mycobacterium tuberculosis H37Rv in using simulated dose of at 200 mg assessed as time during compound concentration exceeds MIC of 0.12500 ug/ml assuming 7% unbound compound concentration by one compartment human pharmacokinetic model; format: functional; procedure, shortened: as §1
[11] = test system: Mycobacterium tuberculosis; assay: fT>MIC for >= 1 log reduction in CFU count in Mycobacterium tuberculosis H37Rv in using simulated dose of at 100 mg assessed as time during compound concentration exceeds MIC of 0.12500 ug/ml assuming 7% unbound compound concentration by one compartment human pharmacokinetic model; format: functional; procedure, shortened: as §1
[12] = Cmax in mouse at 100 or 50 mg/kg, po administered as single dose; format: ADME, organism-based; set-up: dose 50 mg/kg, route oral; settings: in vivo
[13] = test system: Mycobacterium tuberculosis; assay: fT>MIC for >= 1 log reduction in CFU count in Mycobacterium tuberculosis H37Rv in using simulated dose of at 400 mg assessed as time during compound concentration exceeds MIC of 0.25000 ug/ml assuming 15% unbound compound concentration by one compartment human pharmacokinetic model; format: functional; procedure, shortened: as §2
[14] = test system: Mycobacterium tuberculosis; assay: fT>MIC for >= 1 log reduction in CFU count in Mycobacterium tuberculosis H37Rv in using simulated dose of at 100 mg assessed as time during compound concentration exceeds MIC of 0.03125 ug/ml assuming 5% unbound compound concentration by one compartment human pharmacokinetic model; format: functional; procedure, shortened: as §1
[15] = test system: Mycobacterium tuberculosis; assay: fT>MIC for >= 1 log reduction in CFU count in Mycobacterium tuberculosis H37Rv in using simulated dose of at 200 mg assessed as time during compound concentration exceeds MIC of 0.06250 ug/ml assuming 7% unbound compound concentration by one compartment human pharmacokinetic model; format: functional; procedure, shortened: as §1
[16] = test system: Mycobacterium tuberculosis; assay: fT>MIC for >= 1 log reduction in CFU count in Mycobacterium tuberculosis H37Rv in using simulated dose of at 400 mg assessed as time during compound concentration exceeds MIC of 0.25000 ug/ml assuming 10% unbound compound concentration by one compartment human pharmacokinetic model; format: functional; procedure, shortened: as §2
[17] = Tmax in BALB/c mouse up to 1456 mg/kg, po administered as single dose; format: ADME, organism-based; set-up: route oral; settings: in vivo; procedure, shortened: as §3
[18] = test system: Mycobacterium tuberculosis; assay: fT>MIC for >= 1 log reduction in CFU count in Mycobacterium tuberculosis H37Rv in using simulated dose of at 200 mg assessed as time during compound concentration exceeds MIC of 0.03125 ug/ml assuming 15% unbound compound concentration by one compartment human pharmacokinetic model; format: functional; procedure, shortened: as §1
[19] = test system: Mycobacterium tuberculosis; assay: Antitubercular activity against Mycobacterium tuberculosis H37Rv infected in BALB/c mouse assessed as reduction in log10 CFU count at 96 mg/kg, po bid; format: functional
Procedure, shortened: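 Female 6-week BALB/c mice were aerosol-infected with log-phase H37Rv, aiming to implant ~3.5 log10 CFU. Treatment began 14 days later: gavage of cyclodextrin-micelle suspension for 24 consecutive days, total 0–4,608 mg/kg split into 3–48 equal doses, 3 mice per group. Lungs harvested 4 days after last dose and plated on selective OADC-7H11. CFU transformed as log10(x+1).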

O=[N+]([O-])c1cn2c(n1)OC[C@@H](OCc1ccc(OC(F)(F)F)cc1)C2 [PRETOMANID]
fT>MIC [1]: 100%
fT>MIC [2]: 0%
fT>MIC [3]: 100%
fT>MIC [4]: 100%
fT>MIC [5]: 46%
fT>MIC [6]: 0%
fT>MIC [7]: 0%
fT>MIC [8]: 46%
MIC [9]: 0.06 µg/mL (≈ 0.167 µM)
Activity (Mus musculus): Non-toxic
fT>MIC [10]: 4%
fT>MIC [11]: 0%
Cmax [12]: 3800 ng/mL
fT>MIC [13]: 67%
fT>MIC [14]: 46%
fT>MIC [15]: 67%
fT>MIC [16]: 46%
Tmax [17]: 4 h
fT>MIC [18]: 100%
log10cfu [19]: 2.4
